Data as given in ChEMBL document CHEMBL1123779, “Modifications of primaquine as antimalarials. 4. 5-Alkoxy derivatives of primaquine” (J Med Chem, 1987).

What was measured:
Plasmodium cynomolgi [1] = assay: Cures in Plasmodium cynomolgi infected Rhesus monkeys (Macaca mulatta) on 0.316 mg/kg/day after 7 days; cured 3 of 3; format: functional
Plasmodium cynomolgi [2] = assay: Cures in Plasmodium cynomolgi infected Rhesus monkeys (Macaca mulatta) on 1 mg/kg/day after 7 days; cured 1 of 1; format: functional
Plasmodium cynomolgi [3] = assay: Cures in Plasmodium cynomolgi infected Rhesus monkeys (Macaca mulatta) on 3.16 mg/kg/day after 7 days; cured 0 of 1; format: functional
Plasmodium cynomolgi [4] = assay: Radical curative antimalarial activity against Plasmodium cynomolgi in Rhesus monkeys (Macaca mulatta) at 0.1 mg/kg/day over 7 days; cured 5 of 5; format: functional
Mus musculus [5] = assay: Suppressive blood schizonticidal antimalarial activity evaluated in the trophozoite-induced Plasmodium berghei infection in mice (Mus musculus) at a dose 10 mg/kg given as no. of cures; format: functional
How it was run: (§1)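 Run at the Rane Laboratory with blood-induced P. berghei infections in mice, five animals per group. A cure is a mouse surviving to 60 days postinfection. Deaths before day 6 are recorded separately as toxic deaths. Activity is scored from the increase in mean survival time over untreated controls, and counts as active when treated MST is more than twice control MST.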

Mus musculus [6] = assay: Suppressive blood schizonticidal antimalarial activity evaluated in the trophozoite-induced Plasmodium berghei infection in mice (Mus musculus) at a dose 2.5 mg/kg given as number of cures; format: functional; how it was run: as §1
Mus musculus [7] = assay: Suppressive blood schizonticidal antimalarial activity evaluated in the trophozoite-induced Plasmodium berghei infection in mice (Mus musculus) at a dose 20 mg/kg given as no. of cures; format: functional; how it was run: as §1
Plasmodium berghei [8] = assay: Blood schizonticidal activity in trophozoite-induced Plasmodium berghei infected mice (Mus musculus) at 40 mg/kg; numbers cured; format: functional; how it was run: as §1
Mus musculus [9] = assay: Suppressive blood schizonticidal antimalarial activity evaluated in the trophozoite-induced Plasmodium berghei infection in mice (Mus musculus) at a dose 5 mg/kg given as no. of cures; format: functional; how it was run: as §1
Mus musculus [10] = assay: Suppressive blood schizonticidal antimalarial activity evaluated in the trophozoite-induced Plasmodium berghei infection in mice (Mus musculus) at a dose 80 mg/kg given as no. of cures; format: functional; how it was run: as §1
Mus musculus [11] = assay: Suppressive blood schizonticidal antimalarial activity evaluated in the trophozoite-induced Plasmodium berghei infection in mice (Mus musculus) at a dose 160 mg/kg given as no. of toxic deaths; format: functional
How it was run: (§2)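 Rane Laboratory mouse test with blood-induced P. berghei infection, five mice per group. Toxic deaths are deaths occurring before the 6th day postinfection.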

Mus musculus [12] = assay: Suppressive blood schizonticidal antimalarial activity evaluated in the trophozoite-induced Plasmodium berghei infection in mice (Mus musculus) at a dose 320 mg/kg given as no. of toxic deaths; format: functional; how it was run: as §2
Plasmodium berghei [13] = assay: Suppressive blood schizonticidal antimalarial activity evaluated in the trophozoite-induced Plasmodium berghei infection in mice (Mus musculus) at a dose 640 mg/kg given as number of toxic deaths; format: toxicity, organism-based; design: dose 640 mg/kg; conditions: in vivo; how it was run: as §2
Plasmodium cynomolgi [14] = assay: Cures in Plasmodium cynomolgi infected Rhesus monkeys (Macaca mulatta) on 0.316 mg/kg/day after 7 days; cures 2 of 2; format: functional
Plasmodium cynomolgi [15] = assay: Radical curative antimalarial activity against Plasmodium cynomolgi in Rhesus monkeys (Macaca mulatta) at 1 mg/kg/day over 7 days; cured 4 of 4; format: functional
Plasmodium cynomolgi [16] = assay: Cures in Plasmodium cynomolgi infected Rhesus monkeys (Macaca mulatta) on 10.0 mg/kg/day after 7 days; format: functional, organism-based
Plasmodium cynomolgi [17] = assay: Cures in Plasmodium cynomolgi infected Rhesus monkeys (Macaca mulatta) on 0.1 mg/kg/day after 7 days (x7); cured 0 of 2; format: functional
Mus musculus [18] = assay: Suppressive blood schizonticidal antimalarial activity evaluated in the trophozoite-induced Plasmodium berghei infection in mice (Mus musculus) at a dose 2.5 mg/kg; format: functional
How it was run: (§3)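 Run at the Rane Laboratory in mice infected with blood-induced P. berghei, five animals per group. Activity is the increase in mean survival time over untreated infected controls. A compound counts as active when treated-group MST is more than twice the control MST. Cures are mice surviving at 60 days postinfection.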

Plasmodium cynomolgi [19] = assay: Cures in Plasmodium cynomolgi infected Rhesus monkeys (Macaca mulatta) on 0.316 mg/kg/day after 7 days; cured 2 of 4; format: functional
Plasmodium cynomolgi [20] = assay: Cures in Plasmodium cynomolgi infected Rhesus monkeys (Macaca mulatta) on 1 mg/kg/day after 7 days; cured 2 of 2; format: functional
Mus musculus [21] = assay: Suppressive blood schizonticidal antimalarial activity evaluated in the trophozoite-induced Plasmodium berghei infection in mice (Mus musculus) at a dose 80 mg/kg given as no. of toxic deaths; format: functional; how it was run: as §2
Plasmodium berghei [22] = assay: Blood schizonticidal antimalarial activity in the trophozoite-induced Plasmodium berghei infection in mice (Mus musculus) at 20 mg/kg; format: functional; design: unit not given beside the values; how it was run: as §3
Mus musculus [23] = assay: Suppressive blood schizonticidal antimalarial activity evaluated in the trophozoite-induced Plasmodium berghei infection in mice (Mus musculus) at a dose 10 mg/kg; format: functional; how it was run: as §3
Mus musculus [24] = assay: Suppressive blood schizonticidal antimalarial activity evaluated in the trophozoite-induced Plasmodium berghei infection in mice (Mus musculus) at a dose 40 mg/kg; format: functional; design: unit not given beside the values; how it was run: as §3
Plasmodium cynomolgi [25] = assay: Cures in Plasmodium cynomolgi infected Rhesus monkeys (Macaca mulatta) on 0.316 mg/kg/day after 7 days; cured 0 of 2; format: functional
Plasmodium cynomolgi [26] = assay: Cures in Plasmodium cynomolgi infected Rhesus monkeys (Macaca mulatta) on 1 mg/kg/day after 7 days; cured 3 of 4; format: functional
Mus musculus [27] = assay: Suppressive blood schizonticidal antimalarial activity evaluated in the trophozoite-induced Plasmodium berghei infection in mice (Mus musculus) at a dose 160 mg/kg; format: functional; how it was run: as §3

Row | Structure (SMILES) | Cures (Mus musculus [5]) | Cures (Mus musculus [7]) | Cures (Plasmodium berghei [8]) | Cures (Mus musculus [9]) | Cures (Mus musculus [10]) | Toxic deaths (Mus musculus [11]) | Toxic deaths (Mus musculus [12]) | Toxic deaths (Plasmodium berghei [13]) | Cures/no. of animals (Plasmodium cynomolgi [16]) | Cures/no. of animals (Plasmodium cynomolgi [17]) | Delta MST (Plasmodium berghei [22]) | Delta MST (Mus musculus [23]) | other results
1 | CCCCCCOc1c(OC)cc(NC(C)CCCN)c2nccc(C)c12 (stereo not given) [WR-242511] | 1 | 5 | 5 | 1 | 4 | 3 | 5 | 5 |  |  |  |  | Cures/no. of animals (Plasmodium cynomolgi [1]): 3; Cures/no. of animals (Plasmodium cynomolgi [2]): 1; Cures/no. of animals (Plasmodium cynomolgi [3]): 0; Cures/no. of animals (Plasmodium cynomolgi [4]): 5; Cures (Mus musculus [6]): 1
2 | CCCCCCCOc1c(OC)cc(NC(C)CCCN)c2nccc(C)c12 (stereo not given) | 3 | 5 | 4 | 3 | 2 | 1 | 5 | 5 | Toxic | 0 |  |  | Cures/no. of animals (Plasmodium cynomolgi [14]): 2; Cures/no. of animals (Plasmodium cynomolgi [15]): 4; Delta MST (Mus musculus [18]): 7.9
3 | CCCCOc1c(OC)cc(NC(C)CCCN)c2ncccc12 (stereo not given) |  |  |  |  |  | 3 |  | 5 | Toxic |  | 6.5 | 4.1 | Cures/no. of animals (Plasmodium cynomolgi [19]): 2; Cures/no. of animals (Plasmodium cynomolgi [20]): 2; Toxic deaths (Mus musculus [21]): 2; Delta MST (Mus musculus [24]): 6.7
4 | CCCCCCOc1c(OC)cc(NC(C)CCCN)c2ncc(C)cc12 (stereo not given) |  |  | 2 |  | 1 |  | 3 | 4 |  | 0 | 8.2 | 0.2 | Cures/no. of animals (Plasmodium cynomolgi [25]): 0; Cures/no. of animals (Plasmodium cynomolgi [26]): 3; Delta MST (Mus musculus [27]): 7.6
